In ChEMBL document CHEMBL5678799 (Biochem J, 2009):

Columns and labels:
[1] = biological target: Protein kinase C alpha type (Homo sapiens) (UniProt P17252); assay: (§1) Inhibition of recombinant human N-terminal His6-tagged PKCalpha (1 to 672 residues) expressed in baculovirus infected Sf21 cells assessed as remaining activity at 10 uM using Histone H1 as substrate incubated for 30 mins in presence of [gamma-33P]ATP by filter binding method relative to control
[2] = tested on: RAC-alpha serine/threonine-protein kinase (Homo sapiens), P31749 [S473D]; assay: as §1, with “human” for “human N-terminal”, “AKT1 S473D mutant (118” for “PKCalpha (1”, “480” for “672”, “1” for “10”, “crosstide peptide” for “Histone H1”
Method in brief: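 Radiometric panel assay run robotically at 21 °C for 30 min, linear in time and enzyme. […] Activity is expressed as percentage of the compound-omitted control, averaged from triplicates ± S.D.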

[3] = biological target: Mitogen-activated protein kinase 13 (Homo sapiens) (UniProt O15264); assay: Inhibition of recombinant human GST-tagged P38delta (1 to 365 residues) expressed in Escherichia coli assessed as remaining activity at 1 uM using MBP as substrate incubated for 30 mins in presence of [gamma-33P]ATP by filter binding method relative to control
Method in brief: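 Kinase panel run robotically at 21 °C for 30 min, linear in time and enzyme. […] Compound tested at 1 or 10 µM. Activity given as percentage of incubations without compound, mean of triplicates ± S.D.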

[4] = biological target: Fibroblast growth factor receptor 1 (Homo sapiens) (UniProt P11362); assay: Inhibition of recombinant human N-terminal His6-tagged FGFR1 (400 to 820 residues) expressed in baculovirus infected Sf21 cells assessed as remaining activity at 1 uM using Poly(Glu,Tyr) as substrate incubated for 30 mins in presence of [gamma-33P]ATP by filter binding method relative to control
Method in brief: (§2)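 Panel assays were run for 30 min at 21 °C, within the linear range for time and enzyme. […] Results are percent activity remaining relative to compound-free control, averaged from triplicate ± S.D.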

[5] = biological target: MAP kinase-activated protein kinase 5 (Homo sapiens) (UniProt Q8IW41); assay: Inhibition of recombinant human His6-tagged PRAK (1 to 471 residues) expressed in baculovirus infected Sf21 cells assessed as remaining activity at 1 uM using phosphorylase b peptide as substrate incubated for 30 mins in presence of [gamma-33P]ATP by filter binding method relative to control
Method in brief: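 Robotic radiometric panel assay, 30 min at room temperature (21 °C), with 10 mM magnesium acetate. […] Compound at 1 or 10 µM. Residual activity expressed relative to compound-free control; triplicate average ± S.D.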

[6] = biological target: Phosphatidylinositol 4-phosphate 3-kinase C2 domain-containing subunit beta (Homo sapiens) (UniProt O00750); assay: Inhibition of PI3KC2beta (unknown origin) assessed as remaining activity at 10 uM using phosphatidylinositol as substrate incubated for 30 mins in presence of ATP relative to control
Method in brief: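 PI3KC2β assayed with 20 μM phosphatidylinositol, 0.2 mM ATP, 2 mM MgCl2, in Tris/HCl pH 7.5 with CHAPS, 30 min at room temperature. Stopped with EDTA, product detected by time-resolved FRET competition with PtdIns3P–biotin and SGK PX domain. Activity as % of no-compound control, triplicate.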

[7] = tested on: Serine/threonine-protein kinase Sgk1 (Homo sapiens), O00141 [S422D]; assay: Inhibition of recombinant human His6-tagged SGK1 S422D mutant (60 to 431 residues) expressed in baculovirus infected Sf21 cells assessed as remaining activity at 10 uM using GRPRTSSFAEGKK as substrate incubated for 30 mins in presence of [gamma-33P]ATP by filter binding method relative to control
Method in brief: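 Incubations ran robotically for 30 min at room temperature (21 °C) under linear conditions. Results are percent activity remaining versus controls without compound, as the mean of triplicates ± S.D.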

mTORC2 (Homo sapiens) [8] = biological target: T1, mTORC2 (Homo sapiens) (UniProt P42345+Q6R327+Q9BVC4+Q9BPZ7); settings: HEK293, dose 30-1000 nM, time 30.0 min
[9] = biological target: Tyrosine-protein kinase BTK (Homo sapiens) (UniProt Q06187); assay: Inhibition of recombinant human N-terminal His6-tagged BTK (2 to 659 residues) expressed in baculovirus infected Sf21 cells assessed as remaining activity at 1 uM using KVEKIGEGTYGVVYK as substrate incubated for 30 mins in presence of [gamma-33P]ATP by filter binding method relative to control
Method in brief: (§3)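 Incubation was 30 min at room temperature (21 °C) under conditions linear with time and enzyme amount. Activity is reported as percent of control lacking compound, triplicate mean ± S.D.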

[10] = biological target: Serine/threonine-protein kinase 3 (Homo sapiens) (UniProt Q13188); assay: Inhibition of recombinant human N-terminal GST-tagged MST2 (2 to 491 residues) expressed in baculovirus infected Sf21 cells assessed as remaining activity at 1 uM using MBP as substrate incubated for 30 mins in presence of [gamma-33P]ATP by filter binding method relative to control; method in brief: as §2
[11] = biological target: Serine/threonine-protein kinase PAK 6 (Homo sapiens) (UniProt Q9NQU5); assay: Inhibition of recombinant human N-terminal GST-tagged PAK6 (2 to 681 residues) expressed in Escherichia coli assessed as remaining activity at 10 uM using RRRLSFAEPG as substrate incubated for 30 mins in presence of [gamma-33P]ATP by filter binding method relative to control; method in brief: as §2
Homo sapiens = organism: Homo sapiens; assay: Inhibition of choline kinase (unknown origin) assessed as remaining activity at 10 uM using choline as substrate incubated for 30 mins in presence of ATP by Kinase Glo assay relative to control
Method in brief: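 Choline kinase assayed with 1 mM choline, 1 μM ATP in 25 mM glycine/NaOH pH 8.5, 67 mM KCl, 5 mM MgCl2, 1 mM DTT, 30 min at room temperature. Stopped with Kinase-Glo Plus, luminescence read after 10 min. Activity relative to control, triplicate.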

mTORC2 (Homo sapiens) [12] = biological target: T1, mTORC2 (Homo sapiens); settings: HEK293, dose 30-1000 nM, time 30.0 min; remark: listed apart in the source
[13] = biological target: Aurora kinase B (Homo sapiens) (UniProt Q96GD4); assay: Inhibition of recombinant human N-terminal His6-tagged Aurora B (1 to 344 residues) expressed in Escherichia coli assessed as remaining activity at 10 uM using LRRLSLGLRRLSLGLRRLSLGLRRLSLG as substrate incubated for 30 mins in presence of [gamma-33P]ATP by filter binding method relative to control
[14] = biological target: Maternal embryonic leucine zipper kinase (Homo sapiens) (UniProt Q14680); assay: Inhibition of recombinant human N-terminal GST/C-terminal His6-tagged MELK (2 to 651 residues) expressed in Escherichia coli assessed as remaining activity at 1 uM using KKLNRTLSFAEPG as substrate incubated for 30 mins in presence of [gamma-33P]ATP by filter binding method relative to control; method in brief: as §3
mTORC2 (Homo sapiens) [15] = biological target: T1, mTORC2 (Homo sapiens); settings: HEK293, dose 30-1000 nM, time 30.0 min; remark: listed apart in the source
mTORC1 (Homo sapiens) = mTORC1 (Homo sapiens) (UniProt P42345+Q8N122+Q9BVC4); settings: HEK293, dose 100-300 nM, time 30.0 min

Chain of Mitogen-activated protein kinase 13 (Homo sapiens) (O15264 whole entry, the tested form may be a part): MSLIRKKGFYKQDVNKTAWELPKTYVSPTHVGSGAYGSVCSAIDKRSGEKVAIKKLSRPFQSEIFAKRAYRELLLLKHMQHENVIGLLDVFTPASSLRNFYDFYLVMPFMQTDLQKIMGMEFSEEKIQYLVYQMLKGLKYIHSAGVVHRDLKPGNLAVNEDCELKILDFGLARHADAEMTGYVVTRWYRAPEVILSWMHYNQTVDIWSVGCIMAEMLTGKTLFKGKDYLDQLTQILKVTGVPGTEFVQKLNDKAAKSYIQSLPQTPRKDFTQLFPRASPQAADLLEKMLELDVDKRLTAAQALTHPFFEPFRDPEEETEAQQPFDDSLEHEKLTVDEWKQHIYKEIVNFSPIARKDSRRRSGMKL
Chain of Fibroblast growth factor receptor 1 (Homo sapiens) (P11362 22-822 limits assumed): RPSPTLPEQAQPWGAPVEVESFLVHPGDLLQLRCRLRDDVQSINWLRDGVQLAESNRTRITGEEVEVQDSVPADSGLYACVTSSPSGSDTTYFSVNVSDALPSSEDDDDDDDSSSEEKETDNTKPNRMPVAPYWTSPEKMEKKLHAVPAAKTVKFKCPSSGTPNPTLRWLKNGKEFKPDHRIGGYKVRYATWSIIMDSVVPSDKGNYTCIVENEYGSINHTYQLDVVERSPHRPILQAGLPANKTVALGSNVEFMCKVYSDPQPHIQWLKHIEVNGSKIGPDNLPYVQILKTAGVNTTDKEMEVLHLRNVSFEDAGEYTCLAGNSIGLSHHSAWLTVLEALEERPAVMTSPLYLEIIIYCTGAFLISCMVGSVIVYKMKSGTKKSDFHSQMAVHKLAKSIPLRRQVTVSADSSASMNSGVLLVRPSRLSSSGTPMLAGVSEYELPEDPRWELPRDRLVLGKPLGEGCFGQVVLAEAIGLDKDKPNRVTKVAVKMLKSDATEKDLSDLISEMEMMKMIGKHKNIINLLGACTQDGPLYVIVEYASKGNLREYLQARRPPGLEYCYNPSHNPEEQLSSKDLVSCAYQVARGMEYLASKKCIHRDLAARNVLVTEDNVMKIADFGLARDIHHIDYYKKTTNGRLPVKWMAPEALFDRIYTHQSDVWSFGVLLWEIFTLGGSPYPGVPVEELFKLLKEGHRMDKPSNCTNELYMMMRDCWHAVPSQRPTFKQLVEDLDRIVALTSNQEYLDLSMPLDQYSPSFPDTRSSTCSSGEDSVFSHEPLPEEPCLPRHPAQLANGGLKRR
Chain of Aurora kinase B (Homo sapiens) (Q96GD4 whole entry, the tested form may be a part): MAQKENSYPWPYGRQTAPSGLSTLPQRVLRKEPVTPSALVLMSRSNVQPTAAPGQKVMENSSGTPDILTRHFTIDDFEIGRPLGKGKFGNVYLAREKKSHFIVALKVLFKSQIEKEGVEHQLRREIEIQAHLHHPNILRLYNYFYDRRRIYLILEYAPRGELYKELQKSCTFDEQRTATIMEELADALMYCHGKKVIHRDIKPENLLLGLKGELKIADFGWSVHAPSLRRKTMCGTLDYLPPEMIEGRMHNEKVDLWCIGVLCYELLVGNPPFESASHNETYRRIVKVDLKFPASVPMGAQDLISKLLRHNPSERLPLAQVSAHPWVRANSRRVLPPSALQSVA
Chain of Tyrosine-protein kinase BTK (Homo sapiens) (Q06187 whole entry, the tested form may be a part): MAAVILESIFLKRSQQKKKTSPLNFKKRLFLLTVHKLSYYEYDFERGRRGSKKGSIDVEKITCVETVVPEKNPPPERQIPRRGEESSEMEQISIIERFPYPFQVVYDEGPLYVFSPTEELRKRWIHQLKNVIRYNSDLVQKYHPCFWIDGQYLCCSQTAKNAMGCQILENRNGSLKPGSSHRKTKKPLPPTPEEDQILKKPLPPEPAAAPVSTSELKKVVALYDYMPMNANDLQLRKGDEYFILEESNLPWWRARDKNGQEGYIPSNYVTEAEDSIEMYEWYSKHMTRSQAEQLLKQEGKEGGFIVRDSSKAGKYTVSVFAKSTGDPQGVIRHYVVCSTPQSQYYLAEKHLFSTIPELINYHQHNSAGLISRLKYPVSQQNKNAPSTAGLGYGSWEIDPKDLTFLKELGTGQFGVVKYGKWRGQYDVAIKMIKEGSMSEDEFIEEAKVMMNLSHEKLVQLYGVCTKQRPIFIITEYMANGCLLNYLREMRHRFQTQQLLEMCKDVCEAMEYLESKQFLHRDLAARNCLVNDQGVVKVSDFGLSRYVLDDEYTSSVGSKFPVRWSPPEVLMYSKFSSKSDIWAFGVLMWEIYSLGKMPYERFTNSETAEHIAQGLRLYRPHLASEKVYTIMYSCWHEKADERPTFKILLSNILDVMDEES
Chain of Maternal embryonic leucine zipper kinase (Homo sapiens) (Q14680 whole entry, looked up, the tested form may be a part): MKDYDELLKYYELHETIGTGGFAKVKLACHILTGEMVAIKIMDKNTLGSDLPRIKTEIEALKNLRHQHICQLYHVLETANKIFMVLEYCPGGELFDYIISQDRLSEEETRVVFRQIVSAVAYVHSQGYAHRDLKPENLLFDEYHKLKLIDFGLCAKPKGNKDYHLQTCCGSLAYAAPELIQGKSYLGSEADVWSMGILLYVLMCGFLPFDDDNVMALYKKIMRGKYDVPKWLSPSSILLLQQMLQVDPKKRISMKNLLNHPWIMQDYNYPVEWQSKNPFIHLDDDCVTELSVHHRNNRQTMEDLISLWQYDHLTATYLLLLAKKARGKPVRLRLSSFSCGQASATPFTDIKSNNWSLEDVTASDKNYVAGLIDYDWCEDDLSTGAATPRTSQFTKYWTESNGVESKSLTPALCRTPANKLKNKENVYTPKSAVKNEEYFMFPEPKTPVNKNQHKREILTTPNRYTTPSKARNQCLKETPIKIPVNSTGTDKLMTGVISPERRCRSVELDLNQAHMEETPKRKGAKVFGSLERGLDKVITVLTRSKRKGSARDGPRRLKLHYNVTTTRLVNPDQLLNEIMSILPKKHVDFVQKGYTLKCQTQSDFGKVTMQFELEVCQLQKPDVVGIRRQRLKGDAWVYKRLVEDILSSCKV
Chain of RAC-alpha serine/threonine-protein kinase (Homo sapiens), P31749 [S473D] (P31749 whole entry S473D): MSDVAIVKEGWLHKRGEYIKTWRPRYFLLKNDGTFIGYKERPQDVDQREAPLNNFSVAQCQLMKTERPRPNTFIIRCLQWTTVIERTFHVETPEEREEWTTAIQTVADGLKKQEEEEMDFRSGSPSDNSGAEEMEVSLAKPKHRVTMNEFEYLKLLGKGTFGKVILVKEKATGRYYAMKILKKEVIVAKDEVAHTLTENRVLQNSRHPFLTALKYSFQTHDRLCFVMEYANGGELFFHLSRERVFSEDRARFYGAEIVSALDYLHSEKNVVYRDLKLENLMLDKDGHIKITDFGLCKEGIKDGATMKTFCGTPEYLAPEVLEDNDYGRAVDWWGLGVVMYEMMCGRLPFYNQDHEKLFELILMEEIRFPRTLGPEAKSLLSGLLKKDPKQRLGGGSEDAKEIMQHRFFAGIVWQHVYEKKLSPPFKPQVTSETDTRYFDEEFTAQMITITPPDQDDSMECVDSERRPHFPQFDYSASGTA
Chain of MAP kinase-activated protein kinase 5 (Homo sapiens) (Q8IW41 whole entry, the tested form may be a part): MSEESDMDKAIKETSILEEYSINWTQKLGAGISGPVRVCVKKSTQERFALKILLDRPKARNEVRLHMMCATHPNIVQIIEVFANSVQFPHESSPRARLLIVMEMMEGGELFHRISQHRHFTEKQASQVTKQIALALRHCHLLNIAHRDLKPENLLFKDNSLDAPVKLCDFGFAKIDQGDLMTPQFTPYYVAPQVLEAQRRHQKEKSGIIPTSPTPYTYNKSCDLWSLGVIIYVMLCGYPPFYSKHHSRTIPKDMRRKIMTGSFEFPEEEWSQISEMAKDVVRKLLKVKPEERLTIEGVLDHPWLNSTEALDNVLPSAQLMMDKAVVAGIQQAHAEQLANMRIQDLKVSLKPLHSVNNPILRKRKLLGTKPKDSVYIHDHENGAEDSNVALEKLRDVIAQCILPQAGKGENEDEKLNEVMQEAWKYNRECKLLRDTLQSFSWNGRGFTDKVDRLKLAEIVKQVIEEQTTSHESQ
Chain of Serine/threonine-protein kinase Sgk1 (Homo sapiens), O00141 [S422D] (O00141 whole entry S422D, the tested form may be a part): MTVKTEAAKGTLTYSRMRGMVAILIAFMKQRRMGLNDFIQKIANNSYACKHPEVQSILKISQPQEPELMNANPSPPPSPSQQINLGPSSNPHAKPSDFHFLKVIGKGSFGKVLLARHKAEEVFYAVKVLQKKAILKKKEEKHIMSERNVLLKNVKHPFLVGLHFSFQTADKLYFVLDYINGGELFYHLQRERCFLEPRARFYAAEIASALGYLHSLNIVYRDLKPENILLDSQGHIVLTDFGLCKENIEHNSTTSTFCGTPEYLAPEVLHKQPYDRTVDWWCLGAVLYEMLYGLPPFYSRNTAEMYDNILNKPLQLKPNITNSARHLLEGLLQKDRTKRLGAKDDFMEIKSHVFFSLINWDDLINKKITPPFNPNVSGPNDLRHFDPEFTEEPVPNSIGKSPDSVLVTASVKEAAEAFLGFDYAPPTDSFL

COc1ccc(-c2ccc3c(N4CCOCC4)nc(N4C[C@@H](C)O[C@@H](C)C4)nc3n2)cc1CO [Ku-0063794]
Activity [1]: 86%
Activity [2]: 98%
Activity [3]: 72%
Activity [4]: 102%
Activity [5]: 67%
Activity [6]: 82%
Activity [7]: 64%
inhibition (mTORC2 (Homo sapiens) [8]): Dose-Dependent Effect
Activity [9]: 85%
Activity [10]: 81%
Activity [11]: 100%
Activity (Homo sapiens): 102%
inhibition (mTORC2 (Homo sapiens) [12]): Dose-Dependent Effect
Activity [13]: 86%
Activity [14]: 91%
inhibition (mTORC2 (Homo sapiens) [15]): Dose-Dependent Effect
inhibition (mTORC1 (Homo sapiens)): 100%
